# Screening data (PubChem BioAssay)
# Only some compounds are listed: those with a hit (about 3.1% of all), similar ones and a draw of the others.
# RBBP9 inh = human RBBP9 inhibitors, primary screen, biochemical, fluorescence polarization, FP-Rh probe, HTS; Serine hydrolase RBBP9 (Homo sapiens), O75884; 220,000 tested, 0.2% active; inhibition, % at 7.94 µM; recombinant RBBP9;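 active means inhibition above the campaign mean of all tested compounds plus 3 SD, cut at about 14% in these data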;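 further: plate controls were DMSO wells with RBBP9 for no effect and wells lacking RBBP9 protein for full effect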
# Target sequence (O75884 whole entry, looked up): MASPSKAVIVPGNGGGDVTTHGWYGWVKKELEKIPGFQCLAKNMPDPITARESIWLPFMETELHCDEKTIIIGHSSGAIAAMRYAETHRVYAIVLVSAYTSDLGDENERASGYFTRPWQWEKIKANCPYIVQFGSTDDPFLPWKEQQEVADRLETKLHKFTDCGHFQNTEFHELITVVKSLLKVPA
#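 Measured by – fluorescence polarization · Test system – RBBP9 protein · Input – 2.5 µM RBBP9 dispensing solution, before mixing · Measure – percent inhibition from mP, scaled between DMSO and no-protein wells · Benchmarks – DMSO-treated enzyme wells and wells lacking RBBP9 · Times – preincubation 30 min plus labeling 45 min at 25 °C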
# UHRF1 MBD2 ctr = UHRF1 methylated DNA binding inhibitors, primary screen, counter-screen for MBD2 inhibitor project, biochemical, TR-FRET, human UHRF1, single concentration; E3 ubiquitin-protein ligase UHRF1 (Homo sapiens), Q96T88; UHRF1 binding to methylated oligo; inhibition, % at 4.4 µM; 370,000 tested, 0.75% active; AID 687016, 2013;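 further: UHRF1 SRA domain binding a hemimethylated CpG hairpin DNA probe; 0% = median of test compound wells and 100% = reference inhibitor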
# PRMT1 inh = PRMT1 methyltransferase inhibitors, primary screen, biochemical, fluorescence polarization | Protein arginine N-methyltransferase 1 (Homo sapiens), Q99873 | 370,000 tested, 1.3% active | recombinant PRMT1, activity-based probe fluorescence polarization | inhibition, % at 2.79 µM;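 active means inhibition above about 21% made by adding two undisclosed values, limit read from the data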
# ABHD5 PLIN5 PPI = ABHD5-PLIN5 interaction inhibitors, primary screen, cell lysate, split luciferase complementation, luminescence | 360,000 tested, 0.78% active | Split G. princeps luciferase complementation, 4 h | inhibition, % at 4 µM | AID 602281, 2012 | Perilipin-5 (Homo sapiens) + 1-acylglycerol-3-phosphate O-acyltransferase ABHD5 (Homo …;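 active means inhibition above the mean inhibition across every tested compound plus 3 SD, cut at about 22% in these data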;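 further: 0% = DMSO only wells and the 100% control is not disclosed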
# MBD2 inh = inhibitors of MBD2 binding to methylated DNA, primary screen, biochemical, TR-FRET, DNA-binding domain, human; Methyl-CpG-binding domain protein 2 (Homo sapiens), Q9UBB5; MBD2 binding to methylated oligonucleotide; inhibition, % at 4.4 µM; 370,000 tested, 0.31% active; AID 686964, 2013; in the data active means inhibition above about 13%
# LEDGF integ inh = blockers of LEDGF/p75-dependent integrase strand transfer – biochemical, TR-FRET, high throughput, primary screen; HIV-1 integrase (with human LEDGF/p75); TR-FRET IN-LEDGF/p75 DNA integration, Eu/Cy5; inhibition, % at 3.7 µM; 370,000 tested, 0.64% active; AID 743269, 2014;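 active means inhibition above the screen-wide mean plus 3 SD, cut at about 13% in these data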;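 further: signal is the Cy5 over europium emission ratio at 671 and 618 nm; 0% = plate median of compound wells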
# PRMT1 inh conf = PRMT1 methyltransferase inhibitors, confirmation, biochemical, fluorescence polarization, triplicate. shares compounds with PRMT1 inh. recombinant His-PRMT1, activity-based probe fluorescence polarization. inhibition, % at 2.79 µM. 3,300 tested, 42% active. AID 687036, 2013;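 active means mean inhibition across replicates above the hit cutoff derived for the earlier primary screen, cut at about 22% in these data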
# UHRF1 ctr MBD2 = UHRF1 methylated DNA binding inhibitors, counter-screen for MBD2 inhibitor project, biochemical, TR-FRET, human UHRF1 | shares compounds with MBD2 inh | UHRF1 binding to methylated oligonucleotide | inhibition, % at 4.4 µM | 1,000 tested, 25% active;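 further: UHRF1 SRA domain binding a labeled hemimethylated CpG hairpin DNA; 0% = vehicle only and 100% = reference inhibitor with vehicle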
# MBD2 DBD conf = inhibitors of MBD2 binding to methylated DNA, confirmation, biochemical, TR-FRET, DNA-binding domain, human | inhibition, % at 4.4 µM | shares compounds with MBD2 inh | 1,000 tested, 26% active | TR-FRET MBD2-DBD binding to methylated oligonucleotide; in the data active means inhibition above about 14%
# IN multimer act = HIV-1 IN multimer formation enhancers, counter-screen for LEDGF/p75 integration inhibitor project, biochemical, TR-FRET | AID 1053131, 2014 | shares compounds with LEDGF integ inh | 2,000 tested, 17% active | activation, % at 7.7 µM | TR-FRET HIV-1 integrase multimerization; in the data active means activation above about 8.9%
# TRFRET interf = TR-FRET optical interference artefacts, confirmation, artefact control for LEDGF/p75-dependent integration inhibitor project, biochemical, HIV-1 IN multimerization. TR-FRET optical interference counterscreen. inhibition, % at 7.7 µM. shares compounds with LEDGF integ inh. 2,000 tested, under 10 active;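 active means inhibition above the mean over all tested compounds plus 3 SD, which no compound reached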;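 further: 0% = integrase with antibodies and DMSO and 100% = antibodies without integrase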
# IN-LEDGF confirm = inhibitors of HIV-1 IN-LEDGF/p75 DNA integration, confirmation, biochemical, TR-FRET; shares compounds with LEDGF integ inh; 2,000 tested, 36% active; AID 1053136, 2014; TR-FRET LEDGF/p75-dependent HIV-1 integration; inhibition, % at 3.7 µM; in the data active means inhibition above about 14%
# An asterisk follows results filed as active; nt = no result shown. Unless noted, no stated cut-off is given here; in the data, active means inhibition above about 21%; inactive means the rest.
SMILES,RBBP9 inh,UHRF1 MBD2 ctr,PRMT1 inh,ABHD5 PLIN5 PPI,MBD2 inh,LEDGF integ inh,PRMT1 inh conf,UHRF1 ctr MBD2,MBD2 DBD conf,IN multimer act,TRFRET interf,IN-LEDGF confirm
Cc1cccc2nc(CSCc3ccco3)cn12,0,5,27*,-5,-1,16*,15,nt,nt,-2,10,13
CSc1nc(N(CCO)CCO)c2sc3nc(-c4ccco4)c4c(c3c2n1)CCC4,-1,24*,37*,22*,18*,16*,39*,31*,36*,12*,-60,53*
Nc1c(C(=O)NCC2CCCO2)sc2nc3c(c(-c4ccco4)c12)CC/C3=C\c1ccco1 (stereo not drawn),3,42*,36*,12,21*,65*,47*,92*,106*,54*,-193,85*
COc1ccc(-c2noc(C3CCCN(C(=O)NC4CCC(C)CC4)C3)n2)cc1 (stereo not drawn),nt,-2,2,nt,-1,-3,nt,nt,nt,nt,nt,nt
O=C(N/N=C\C=C\c1ccc([N+](=O)[O-])o1)c1cccs1,nt,43*,31*,2,9,36*,5,nt,nt,11*,-38,57*
CCCOc1ccc(Cc2nn3c(=O)/c(=C/c4ccco4)sc3nc2=O)cc1,6,23*,33*,4,3,27*,7,nt,nt,4,-15,15*
O=C1C=CC(=O)c2c(O)c(N3CCN(CCO)CC3)c(Cl)c(O)c21,nt,18,52*,-7,0,26*,85*,nt,nt,91*,-322,78*
O=C(NN1C(=O)/C(=C/c2cccs2)SC1=S)c1cccnc1,-7,-9,27*,-6,1,1,-1,nt,nt,nt,nt,nt
CCC(C)n1c(-c2cccc(S(=O)(=O)N(CC)CC)c2)n[nH]c1=S (stereo not drawn),-4,1,0,-4,-3,-3,nt,nt,nt,nt,nt,nt
O=c1cc2c(=O)oc3cc(O)c(O)oc3c2c(O)c1O,-1,97*,27*,1,95*,89*,31*,92*,109*,80*,-286,91*
NC(=O)c1ncn([C@@H]2O[C@H](C(=O)N[C@H](Cc3ccccc3)C(=O)O)[C@@H](O)[C@H]2O)n1,nt,0,0,nt,-5,3,nt,nt,nt,nt,nt,nt
